B1: tRNA (parent)
chain: GUUCCGUUGGCGUAAUGGUAACGCGUCUCCCUCCUAAGGAGAAGACUGCGGGUUCGAGUCCCGUACGGAACG

Variants at the floor of the assay were thinned out. A value given as a limit tells only on which side of the number the result lay.

Variants of B1 are the subject of this series. Description: yeast fitness relative to wild type (ratio to wild type); higher = fitter; tRNA-Arg(CCU), competitive growth, 37 C, YPD. An outline of the steps:
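Genotype frequency changes were the basis for Darwinian fitness relative to wild type. The frequencies came from 100-nucleotide paired-end sequencing of gene amplicons from the start population and each end population of pooled yeast strains with tRNA-Arg(CCU) gene variants at the native locus. Competition ran in YPD at 37°C for 24 hours in six replicates, genotypes needed ≥ 100 starting reads, and estimates < 0.5 were set to 0.5.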
On to U13A C34G C61U, for which the yeast fitness was no more than 0.5.

In the case of U13A G18C A36G G41C A65C, the yeast fitness stood at 0.544.

With U13C A37G C60A A65U, the yeast fitness is no more than 0.5.

U13A C27U C62U: the yeast fitness was found to be 0.786.

U13A U28C C60G C66G: the yeast fitness was found to be 0.6.

As for U13A C33U A45C C46G A69U, the yeast fitness came to 0.579.

For U13C A14G A42C C62G, the yeast fitness was no more than 0.5.

Regarding U13A C55U G58A U59C C62U, the yeast fitness is no more than 0.5.

As to U13A U28A U47G C62U A65U, the yeast fitness was no more than 0.5.

As to U13A G17C C31A, the yeast fitness worked out at 0.623.

In the case of U13A A57G A69C, the yeast fitness was determined as 0.503.

Regarding U13C A36C G67U, the yeast fitness stood at 0.637.

For U13C A20G C46U U47A A70U, the yeast fitness was no more than 0.5.

Turning to U13A G18C U26A, the yeast fitness was no more than 0.5.

On to U13A C29U A40C A69U, for which the yeast fitness is no more than 0.5.

In the case of U13C C22U C27U A37C A57G, the yeast fitness is no more than 0.5.

On to U13C A42U U54C, for which the yeast fitness stood at 0.592.

Regarding U13C A43U A70C, the yeast fitness came out at 0.679.

As to U13A C22G C31G C61A G67A, the yeast fitness is no more than 0.5.

For U13A G23A U35G U59C, the yeast fitness was determined as 0.528.

In the case of U13C C22U C27U A37C G67A, the yeast fitness is no more than 0.5.

Take U13A G67U: the yeast fitness is 0.727.

For U13A G67A, the yeast fitness was 0.9.

In the case of U13C C22U G38C A57C, the yeast fitness came to 0.599.

In the case of U13C C22U G38C A57U, the yeast fitness was no more than 0.5.

For U13A U16C C34A, the yeast fitness is no more than 0.5.

U13A G41A A45C: the yeast fitness is 0.552.

Take U13C A15U C61U A65C: the yeast fitness is no more than 0.5.

Consider U13A C30G C61U G68A, for which the yeast fitness is no more than 0.5.

Take U13C C27A: the yeast fitness amounted to 0.963.

For U13C C30U C33U, the yeast fitness stood at 0.537.

Take U13A A57C C66G: the yeast fitness was no more than 0.5.

Take U13C A21G A42U A57U C62U: the yeast fitness was no more than 0.5.

With U13A A57G, the yeast fitness came out at 0.792.

With U13A G23C C27G, the yeast fitness is 0.504.

For U13C A42C, the yeast fitness was determined as 0.932.

On to U13C A42U, for which the yeast fitness amounted to 0.923.

Take U13C A20C G48C A57G: the yeast fitness was no more than 0.5.

Take U13C A14C U64C A65C: the yeast fitness is no more than 0.5.

As for U13A U59A U64A A70C, the yeast fitness was 0.511.

Regarding U13A C22G C24G A36U A40C G51C, the yeast fitness stood at 0.548.

On to U13C A15U U16A U19A, for which the yeast fitness was no more than 0.5.

Turning to U13A G25C C27A C30G A40C C60U C66G, the yeast fitness is no more than 0.5.

For U13C A37U C62A, the yeast fitness is no more than 0.5.

Regarding U13C A45C G50U A57G, the yeast fitness was no more than 0.5.

In the case of U13A G58C C60U C66G, the yeast fitness stood at 0.574.

On to U13A C30G U54C, for which the yeast fitness was no more than 0.5.

As for U13A C46A G48C, the yeast fitness worked out at 1.08.

In the case of U13A G68C, the yeast fitness turned out to be 0.762.

For U13A G68A, the yeast fitness amounted to 0.864.

For U13A C33A U54C, the yeast fitness was no more than 0.5.

As to U13C A20G C46U, the yeast fitness is 0.66.

As for U13C C22G G38C A45U C49G, the yeast fitness is no more than 0.5.

Take U13A U28C C60A: the yeast fitness worked out at 0.551.

As to U13A C27G U32C A45G U64A, the yeast fitness was no more than 0.5.

As to U13A G23C U32G C49U A69U, the yeast fitness was no more than 0.5.

On to U13A G23C C24G G50A, for which the yeast fitness was no more than 0.5.

On to U13A U28C C33G G38A U64G, for which the yeast fitness is no more than 0.5.

In the case of U13A C34U A40U A65C, the yeast fitness was no more than 0.5.

Turning to U13A G18C A36G G41C, the yeast fitness was 0.706.

Take U13C C22G C27A G51C A70U: the yeast fitness is no more than 0.5.

Consider U13A U16A U54A, for which the yeast fitness was 0.505.

Consider U13A G38C, for which the yeast fitness came out at 0.619.

For the variant U13A C22U A57U, the yeast fitness is no more than 0.5.

Consider U13A C27U A57G C66U, for which the yeast fitness was no more than 0.5.

In the case of U13C C29U, the yeast fitness stood at 0.831.

In the case of U13A C29A C31G, the yeast fitness stood at 0.524.

As for U13A U54C C55U C62U G68C, the yeast fitness turned out to be 0.686.

U13C A14U A36U G38A A43U G67A: the yeast fitness was no more than 0.5.

Consider U13A G44C, for which the yeast fitness was determined as 0.94.

With U13A G41C A42G G67A, the yeast fitness is no more than 0.5.

With U13A C24U G41U U47C, the yeast fitness was no more than 0.5.

With U13C A14U G41C, the yeast fitness was 0.603.

Consider U13A C30G C31U C33G, for which the yeast fitness is no more than 0.5.

As to U13C A45U G63C, the yeast fitness is no more than 0.5.

Regarding U13A G56A C61G A70G, the yeast fitness was no more than 0.5.

Consider U13A A45G G50C C60A A69C, for which the yeast fitness was 0.821.

Consider U13A C49A G63A, for which the yeast fitness was no more than 0.5.

For the variant U13A G48A G67C, the yeast fitness worked out at 0.608.

Regarding U13A U16A C61U G63C, the yeast fitness was no more than 0.5.

On to U13C C22U C27U A37C, for which the yeast fitness turned out to be 0.563.

In the case of U13A U28A, the yeast fitness is 0.772.

Turning to U13C C24G C61A, the yeast fitness stood at 0.54.

For the variant U13C A65C, the yeast fitness was found to be 0.873.

Take U13C A65U: the yeast fitness is 1.02.

For U13A G18C C27U A65G, the yeast fitness is no more than 0.5.

Consider U13A U54A A69U, for which the yeast fitness was determined as 0.529.

On to U13A C61U, for which the yeast fitness stood at 0.786.

With U13A C61A, the yeast fitness was found to be 0.706.

Consider U13C A15G C30A C62G, for which the yeast fitness was no more than 0.5.

In the case of U13A C46A A69C, the yeast fitness was 0.722.

As to U13A U32A, the yeast fitness was 0.69.

For U13A U32C, the yeast fitness amounted to 0.875.

In the case of U13A C30A A69C, the yeast fitness stood at 0.656.

Take U13C C22A C24A: the yeast fitness is no more than 0.5.

Regarding U13C A37G, the yeast fitness came to 0.694.

In the case of U13C A37C, the yeast fitness amounted to 0.713.

With U13A C27G A40G G41C, the yeast fitness is 0.741.

U13A C30U C34U A42G G63A: the yeast fitness is no more than 0.5.

As for U13A U54C C62U G68C, the yeast fitness was no more than 0.5.

On to U13C A20C A42U, for which the yeast fitness came to 0.558.

For the variant U13A C24U C30A C60U, the yeast fitness was no more than 0.5.

As for U13A C31G C34A, the yeast fitness was found to be 0.624.

Take U13A C46G U53C C62U A69C: the yeast fitness was no more than 0.5.

For the variant U13A U32C A65G, the yeast fitness stood at 0.705.

In the case of U13A U19C C24G G25A G39C A40C G51C, the yeast fitness was no more than 0.5.

Take U13A G58C: the yeast fitness was determined as 0.853.

As for U13C A15G C22G, the yeast fitness was 0.571.

Take U13A A65G: the yeast fitness was determined as 1.04.

As for U13A A65C, the yeast fitness turned out to be 0.79.

As for U13C A43G, the yeast fitness was determined as 0.984.

As to U13A C27U C66U, the yeast fitness was found to be 0.787.

Consider U13A C30U C55G G58C G63C C66U, for which the yeast fitness was no more than 0.5.

In the case of U13A G18C C27U U54C A57U, the yeast fitness came to 0.561.

Take U13A C24A C60U: the yeast fitness was no more than 0.5.

With U13C A20G U54C, the yeast fitness is no more than 0.5.

In the case of U13C C30G U35C, the yeast fitness was no more than 0.5.

On to U13A C46A U64C, for which the yeast fitness was found to be 0.609.

As for U13A C24U U59C, the yeast fitness worked out at 0.55.

In the case of U13A A45C, the yeast fitness stood at 0.902.

For U13A C30U U47A U59A C60U C62G C66U, the yeast fitness worked out at 0.55.

U13C A36G C62U: the yeast fitness turned out to be 0.693.

In the case of U13A C60U A69U, the yeast fitness worked out at 0.62.

As for U13C A21G U28C C31G, the yeast fitness was 0.539.

In the case of U13A C61A G68A, the yeast fitness is no more than 0.5.

For the variant U13C A40C C66A, the yeast fitness worked out at 0.567.

With U13A C33G, the yeast fitness is 0.741.

Take U13A C62A: the yeast fitness came to 0.668.

Consider U13A C62G, for which the yeast fitness came out at 0.78.

For U13A U35C A36C A37U G50C, the yeast fitness is no more than 0.5.

With U13C A15U C46A A65C, the yeast fitness is no more than 0.5.

For the variant U13A C27U G56A, the yeast fitness is 0.97.

As to U13A C22U U35A C60U C61A, the yeast fitness was no more than 0.5.

As to U13A U54C C62U, the yeast fitness amounted to 0.679.

Turning to U13A C22G C24G A36U A40C A45G C66A, the yeast fitness is no more than 0.5.

For U13A U47A, the yeast fitness was found to be 0.872.

On to U13A U47C, for which the yeast fitness was determined as 0.774.

As to U13C A69C, the yeast fitness stood at 0.995.

Take U13C A14U G41C G48C: the yeast fitness is no more than 0.5.

Take U13A G41A G48A U53C: the yeast fitness is no more than 0.5.

In the case of U13A U16A C61G, the yeast fitness is no more than 0.5.

As for U13A C29U A40C, the yeast fitness is 0.54.

Consider U13A U47A C60A, for which the yeast fitness was 0.58.

Take U13C A42G C61G: the yeast fitness is no more than 0.5.

For U13A A70G, the yeast fitness stood at 0.937.

As to U13A A70U, the yeast fitness was found to be 1.04.

Consider U13A A70C, for which the yeast fitness was 1.03.

Consider U13C A43U C49U, for which the yeast fitness was 0.716.

Consider U13A U64A, for which the yeast fitness was determined as 0.832.

On to U13A U64C, for which the yeast fitness was 0.922.

As for U13C A36C C55U G68C, the yeast fitness was no more than 0.5.

As to U13A G41A A42C G50C A70G, the yeast fitness is no more than 0.5.

Turning to U13C A21G, the yeast fitness is 1.09.

Consider U13A G17A, for which the yeast fitness came to 0.764.

Consider U13A C30U C33A U35C, for which the yeast fitness was 0.558.

In the case of U13A U35G, the yeast fitness is 0.688.

Consider U13A U35A, for which the yeast fitness was 0.561.

On to U13C C22A C29U, for which the yeast fitness is no more than 0.5.

With U13C A45G, the yeast fitness came to 0.916.

Regarding U13A A45C C60A, the yeast fitness is no more than 0.5.

Take U13C A40G C62G: the yeast fitness was no more than 0.5.

For the variant U13A C34G U54A, the yeast fitness was determined as 0.609.

Consider U13A C24A C61A A69U, for which the yeast fitness worked out at 0.505.

Turning to U13C C29A A37U C49A, the yeast fitness was no more than 0.5.

For U13A G18C A36G G41C U47A, the yeast fitness is no more than 0.5.

U13C A15U U16A U19A C34U G67A G68C: the yeast fitness was no more than 0.5.

On to U13C C29U C31U U54G A65U G67A, for which the yeast fitness was no more than 0.5.

The record behind these values is the RNAGym collection of RNA variant scans (doi:10.1126/science.aae0568).
